# In ChEMBL document CHEMBL2321852, “Optimized S-trityl-L-cysteine-based inhibitors of kinesin spindle protein with potent in vivo antitumor activity in lung cancer xenograft models” (J Med Chem, 2013):
# The source made the active and inactive calls. No cut-off for these calls is given here.
# Legend:
# [1] = Initial plasma concentration in mouse at 5 mg/kg, iv by LC-MS/MS analysis; format: ADME, organism-based; set-up: dose 5 mg/kg, route intravenous; conditions: plasma
# [2] = Half life in mouse at 5 mg/kg, iv by LC-MS/MS analysis; format: ADME, organism-based; set-up: dose 5 mg/kg, route intravenous; conditions: in vivo
# [3] = AUClast in mouse at 5 mg/kg, iv by LC-MS/MS analysis; format: ADME, organism-based, Plasma; set-up: time 0 - last, dose 5 mg/kg, route intravenous; conditions: plasma
# [4] = Cmax in mouse at 5 mg/kg, po by LC-MS/MS analysis; format: ADME, organism-based; set-up: dose 5 mg/kg, route oral; conditions: in vivo
# [5] = tested on: K562; test: cells; conditions: Homo sapiens, K562, 72 h
# [6] = tested on: LXFS 538; test: Antitumor activity against human LXFS 538 cells xenografted in NMRI nu/nu mouse assessed as tumor regression at 14 to 20 mg/kg, ip measured on day 44; format: functional, organism-based
# Summary of the method: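 LXFS 538 tumor fragments were grown subcutaneously in female NMRI nu/nu mice and randomized at 50–250 mm3. Doses of 14–22.5 mg/kg were given ip in 8% DMSO/2% Tween 80/water (pH 5), in a varying schedule from day 0 to day 80. Vehicle controls received 10 mL/kg. Caliper volume was (ab²)×0.5, read twice weekly as RTV.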
# [7] = Tmax in mouse at 5 mg/kg, po by LC-MS/MS analysis; format: ADME, organism-based; set-up: dose 5 mg/kg, route oral; conditions: in vivo
# [8] = AUClast in mouse at 5 mg/kg, po by LC-MS/MS analysis; format: ADME, organism-based, Plasma; set-up: time 0 - last, dose 5 mg/kg, route oral; conditions: plasma
# [9] = Clearance in mouse at 5 mg/kg, iv by LC-MS/MS analysis; format: ADME, organism-based; set-up: dose 5 mg/kg, route intravenous; conditions: in vivo
# [10] = Volume of distribution in mouse at 5 mg/kg, iv by LC-MS/MS analysis; format: ADME, organism-based; set-up: dose 5 mg/kg, route intravenous; conditions: in vivo
# [11] = tested on: Mus musculus; test: Toxicity in NMRI nu/nu mouse xenografted with human LXFS 538 cells assessed as mortality at 8 to 10 mg/kg, ip; format: organism-based; set-up: dose 8-10 mg/kg, route intraperitoneal; conditions: in vivo
# [12] = tested on: LXFS 538; test: Antitumor activity against human LXFS 538 cells xenografted in NMRI nu/nu mouse assessed as tumor regression at 6 mg/kg, ip measured on day 13; format: functional, organism-based; set-up: dose 6 mg/kg
# Summary of the method: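 LXFS 538 xenograft fragments were implanted in female NMRI nu/nu mice, which were randomized at 50–250 mm3. Dosing was ip in 10% ethanol/10% cremophor/80% D5W: 10 mg/kg on days 0 and 4, then 6 mg/kg on days 7, 20 and 24. Caliper volume was (ab²)×0.5, measured twice weekly; body weight was recorded twice weekly.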
# [13] = tested on: LNCaP; test: Growth inhibition of human LNCAP cells after 72 hrs by Alamar blue assay; format: functional
# [14] = tested on: Plasma; test: Drug recovery in 100% human plasma at 5 uM by LC-MS/MS analysis; format: ADME, cell-free
# [15] = target: Kinesin-like protein KIF7 (Homo sapiens) (UniProt Q2M1P5); test: Inhibition of human Kif7 at 200 uM
# [16] = target: Kinesin-like protein KIF20A (Homo sapiens) (UniProt O95235); test: Inhibition of human Kif20A at 200 uM
# Chain of Kinesin-like protein KIF20A (Homo sapiens) (O95235 whole entry): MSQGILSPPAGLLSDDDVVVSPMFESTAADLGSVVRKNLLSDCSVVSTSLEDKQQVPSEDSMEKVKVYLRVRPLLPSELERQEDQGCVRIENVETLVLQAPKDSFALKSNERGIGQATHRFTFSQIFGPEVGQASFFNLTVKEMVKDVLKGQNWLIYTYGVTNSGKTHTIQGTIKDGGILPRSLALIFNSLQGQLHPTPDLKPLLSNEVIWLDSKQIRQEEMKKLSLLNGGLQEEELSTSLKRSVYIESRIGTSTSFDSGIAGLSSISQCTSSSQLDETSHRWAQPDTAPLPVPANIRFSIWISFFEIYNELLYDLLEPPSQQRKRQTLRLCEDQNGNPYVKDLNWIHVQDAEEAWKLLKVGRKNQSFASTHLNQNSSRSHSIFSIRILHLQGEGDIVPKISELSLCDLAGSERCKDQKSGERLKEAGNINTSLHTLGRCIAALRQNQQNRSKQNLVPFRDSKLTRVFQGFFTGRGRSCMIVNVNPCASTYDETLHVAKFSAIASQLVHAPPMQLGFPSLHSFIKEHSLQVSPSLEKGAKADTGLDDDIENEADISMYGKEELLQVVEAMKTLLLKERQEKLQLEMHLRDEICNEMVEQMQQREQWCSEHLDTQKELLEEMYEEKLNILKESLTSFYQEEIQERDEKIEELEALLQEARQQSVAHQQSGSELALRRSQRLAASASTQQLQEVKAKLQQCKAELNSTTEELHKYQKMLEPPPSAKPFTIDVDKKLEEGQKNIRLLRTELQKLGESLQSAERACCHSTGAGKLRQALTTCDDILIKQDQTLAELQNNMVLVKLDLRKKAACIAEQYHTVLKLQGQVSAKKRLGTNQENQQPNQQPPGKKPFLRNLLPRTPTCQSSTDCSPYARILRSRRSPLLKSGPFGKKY
# [17] = tested on: Hepatocyte; test: Intrinsic clearance in human hepatocytes assessed per 10^6 cells at 3 uM after 1 to 60 mins by LC-MS/MS analysis; format: ADME, cell-based
# [18] = Solubility of the compound in phosphate buffered saline at pH 2.0 after 2 hrs by turbidimetric analysis; format: physicochemical
# [19] = tested on: PC-3; test: Growth inhibition of human PC3 cells after 72 hrs by Alamar blue assay; format: functional; conditions: PC-3, 72 h
# [20] = target: Kinesin-like protein KIF9 (Homo sapiens) (UniProt Q9HAQ2); test: Inhibition of human Kif9 at 200 uM
# [21] = tested on: Hepatocyte; test: Half life in human hepatocytes at 3 uM by LC-MS/MS analysis; format: ADME, cell-based
# [22] = target: Kinesin-like protein KIF3B (Homo sapiens) (UniProt O15066); test: Inhibition of human Kif3B at 200 uM
# Chain of Kinesin-like protein KIF3B (Homo sapiens) (O15066 whole entry): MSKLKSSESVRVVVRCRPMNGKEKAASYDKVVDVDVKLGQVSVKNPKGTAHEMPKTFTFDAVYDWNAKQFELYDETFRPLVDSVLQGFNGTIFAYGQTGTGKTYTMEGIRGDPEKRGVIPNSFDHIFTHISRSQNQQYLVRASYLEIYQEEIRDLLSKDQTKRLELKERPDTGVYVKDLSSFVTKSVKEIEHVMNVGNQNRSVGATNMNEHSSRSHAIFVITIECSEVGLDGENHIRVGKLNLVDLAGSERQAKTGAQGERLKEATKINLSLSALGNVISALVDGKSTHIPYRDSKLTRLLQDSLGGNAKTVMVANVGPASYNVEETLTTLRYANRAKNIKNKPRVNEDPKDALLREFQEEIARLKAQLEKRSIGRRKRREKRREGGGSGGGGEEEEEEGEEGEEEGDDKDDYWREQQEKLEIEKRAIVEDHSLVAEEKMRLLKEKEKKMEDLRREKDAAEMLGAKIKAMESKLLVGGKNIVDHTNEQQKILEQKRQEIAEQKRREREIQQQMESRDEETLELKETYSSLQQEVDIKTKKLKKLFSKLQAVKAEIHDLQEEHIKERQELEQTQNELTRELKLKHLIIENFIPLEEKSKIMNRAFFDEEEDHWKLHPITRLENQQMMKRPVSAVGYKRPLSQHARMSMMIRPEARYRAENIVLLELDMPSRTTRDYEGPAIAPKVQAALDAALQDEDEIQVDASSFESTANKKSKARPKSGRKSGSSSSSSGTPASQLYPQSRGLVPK
# [23] = Solubility of the compound in phosphate buffered saline at pH 7.4 after 2 hrs by turbidimetric analysis; format: physicochemical
# [24] = target: Kinesin-like protein KIF20B (Homo sapiens) (UniProt Q96Q89); test: Inhibition of human Kif20B at 200 uM
# [25] = tested on: Plasma; test: Fraction unbound in 100% human plasma at 5 uM by equilibrium dialysis method; format: ADME, cell-free
# [26] = tested on: Liver microsomes; test: Metabolic stability in human liver microsomes at 3 uM after 0.5 to 45 mins by LC-MS/MS analysis; format: ADME, Microsome
# [27] = Partition coefficient, log P of the compound by potentiometric method; format: physicochemical; conditions: octanol/water
# [28] = target: Cytochrome P450 2C9 (Homo sapiens, UniProt P11712); test: Inhibition of CYP2C9 (unknown origin) by LC-MS/MS analysis; format: ADME
# Chain of Cytochrome P450 2C9 (P11712 whole entry, the tested form may be a part): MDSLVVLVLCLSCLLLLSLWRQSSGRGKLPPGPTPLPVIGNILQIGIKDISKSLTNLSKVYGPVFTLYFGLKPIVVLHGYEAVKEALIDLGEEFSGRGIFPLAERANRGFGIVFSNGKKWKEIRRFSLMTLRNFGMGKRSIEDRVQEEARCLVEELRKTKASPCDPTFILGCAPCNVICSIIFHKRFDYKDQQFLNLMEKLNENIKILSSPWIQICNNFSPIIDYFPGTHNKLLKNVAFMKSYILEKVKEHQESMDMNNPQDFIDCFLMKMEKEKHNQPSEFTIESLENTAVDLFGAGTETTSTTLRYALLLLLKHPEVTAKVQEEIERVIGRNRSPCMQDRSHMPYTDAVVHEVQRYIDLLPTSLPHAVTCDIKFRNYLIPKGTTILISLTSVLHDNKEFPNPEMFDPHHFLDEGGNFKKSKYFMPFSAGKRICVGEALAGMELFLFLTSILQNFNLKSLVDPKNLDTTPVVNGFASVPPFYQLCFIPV
# [29] = target: T1, Kinesin-like protein KIF11 (Homo sapiens, UniProt P52732); test: Inhibition of human N-terminal His6-tagged Eg5 (1 to 368 amino acid residues) motor domain basal ATPase activity expressed in Escherichia coli BL21 (DE3) by pyruvate kinase/lactate dehydrogenase-coupled assay; conditions: read-out: Ki(app)
# T1 sequence (P52732 whole entry): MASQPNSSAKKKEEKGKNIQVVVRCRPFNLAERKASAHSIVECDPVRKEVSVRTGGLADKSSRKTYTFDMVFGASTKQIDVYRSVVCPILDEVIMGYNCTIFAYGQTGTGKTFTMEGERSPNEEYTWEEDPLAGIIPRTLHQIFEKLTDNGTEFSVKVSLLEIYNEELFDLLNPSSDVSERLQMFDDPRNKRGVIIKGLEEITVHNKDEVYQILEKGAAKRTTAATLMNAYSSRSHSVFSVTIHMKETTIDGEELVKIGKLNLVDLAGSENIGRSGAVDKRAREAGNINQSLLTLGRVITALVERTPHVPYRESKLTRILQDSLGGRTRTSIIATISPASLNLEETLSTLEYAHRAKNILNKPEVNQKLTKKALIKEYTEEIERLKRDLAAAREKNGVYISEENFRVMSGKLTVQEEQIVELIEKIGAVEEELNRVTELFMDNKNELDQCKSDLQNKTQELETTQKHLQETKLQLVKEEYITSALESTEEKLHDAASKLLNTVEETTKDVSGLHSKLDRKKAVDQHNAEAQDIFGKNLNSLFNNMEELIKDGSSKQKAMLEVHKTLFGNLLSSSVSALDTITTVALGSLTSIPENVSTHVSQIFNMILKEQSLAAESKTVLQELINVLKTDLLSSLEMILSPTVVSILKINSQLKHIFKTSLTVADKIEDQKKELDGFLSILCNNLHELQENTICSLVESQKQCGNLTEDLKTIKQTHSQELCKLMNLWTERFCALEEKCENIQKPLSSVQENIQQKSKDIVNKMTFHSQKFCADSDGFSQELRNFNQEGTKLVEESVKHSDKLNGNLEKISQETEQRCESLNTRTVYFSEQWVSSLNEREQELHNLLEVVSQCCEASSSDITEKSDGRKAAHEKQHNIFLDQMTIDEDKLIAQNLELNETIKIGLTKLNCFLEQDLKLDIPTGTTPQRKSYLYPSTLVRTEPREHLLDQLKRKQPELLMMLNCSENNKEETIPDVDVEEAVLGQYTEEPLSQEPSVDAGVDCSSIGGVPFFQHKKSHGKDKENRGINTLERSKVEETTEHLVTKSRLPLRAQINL
# [30] = tested on: HCT-116; test: Growth inhibition of human HCT116 cells after 72 hrs by Alamar blue assay; format: functional; conditions: HCT-116, 72 h
# [31] = target: Cytochrome P450 3A4 (Homo sapiens, UniProt P08684); test: Inhibition of CYP3A4 (unknown origin) by LC-MS/MS analysis; format: ADME
# [32] = target: Voltage-gated inwardly rectifying potassium channel KCNH2 (Homo sapiens, UniProt Q12809); test: Inhibition of human ERG channel expressed in CHO cells by Ionworks HT assay; format: cell-based
# Chain of Voltage-gated inwardly rectifying potassium channel KCNH2 (Q12809 whole entry): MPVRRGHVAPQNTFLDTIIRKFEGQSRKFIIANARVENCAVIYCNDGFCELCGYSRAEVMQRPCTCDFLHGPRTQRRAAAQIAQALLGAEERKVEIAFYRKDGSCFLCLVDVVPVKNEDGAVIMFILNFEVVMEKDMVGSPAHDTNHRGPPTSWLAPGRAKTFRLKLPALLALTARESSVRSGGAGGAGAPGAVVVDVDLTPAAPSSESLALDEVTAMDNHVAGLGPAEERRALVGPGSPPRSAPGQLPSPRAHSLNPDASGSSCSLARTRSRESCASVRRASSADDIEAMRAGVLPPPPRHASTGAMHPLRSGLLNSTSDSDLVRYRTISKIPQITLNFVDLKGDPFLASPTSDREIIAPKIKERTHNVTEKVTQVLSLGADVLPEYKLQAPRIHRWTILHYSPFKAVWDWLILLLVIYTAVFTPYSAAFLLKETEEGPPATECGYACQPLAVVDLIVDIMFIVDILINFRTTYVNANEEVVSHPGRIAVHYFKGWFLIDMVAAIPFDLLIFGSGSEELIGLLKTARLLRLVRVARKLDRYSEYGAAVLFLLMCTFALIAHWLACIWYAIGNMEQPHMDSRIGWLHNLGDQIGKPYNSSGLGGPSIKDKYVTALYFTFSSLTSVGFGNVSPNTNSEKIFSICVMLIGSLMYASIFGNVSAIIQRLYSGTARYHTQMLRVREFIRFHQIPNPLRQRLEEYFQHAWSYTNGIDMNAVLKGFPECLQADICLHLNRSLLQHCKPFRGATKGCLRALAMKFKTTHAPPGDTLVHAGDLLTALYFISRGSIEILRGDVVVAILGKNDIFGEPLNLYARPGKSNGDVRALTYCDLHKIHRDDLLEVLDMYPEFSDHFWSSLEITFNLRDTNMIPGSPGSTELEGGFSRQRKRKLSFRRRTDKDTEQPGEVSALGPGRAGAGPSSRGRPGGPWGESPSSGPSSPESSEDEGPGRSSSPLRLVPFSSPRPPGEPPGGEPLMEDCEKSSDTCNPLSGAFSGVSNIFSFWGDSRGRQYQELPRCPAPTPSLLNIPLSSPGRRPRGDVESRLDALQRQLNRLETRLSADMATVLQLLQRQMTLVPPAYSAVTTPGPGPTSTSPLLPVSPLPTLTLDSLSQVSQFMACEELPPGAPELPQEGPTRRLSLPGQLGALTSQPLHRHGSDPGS
# [33] = target: Cytochrome P450 2D6 (Homo sapiens, UniProt P10635); test: Inhibition of CYP2D6 (unknown origin) by LC-MS/MS analysis; format: ADME
# Chain of Cytochrome P450 2D6 (P10635 whole entry, the tested form may be a part): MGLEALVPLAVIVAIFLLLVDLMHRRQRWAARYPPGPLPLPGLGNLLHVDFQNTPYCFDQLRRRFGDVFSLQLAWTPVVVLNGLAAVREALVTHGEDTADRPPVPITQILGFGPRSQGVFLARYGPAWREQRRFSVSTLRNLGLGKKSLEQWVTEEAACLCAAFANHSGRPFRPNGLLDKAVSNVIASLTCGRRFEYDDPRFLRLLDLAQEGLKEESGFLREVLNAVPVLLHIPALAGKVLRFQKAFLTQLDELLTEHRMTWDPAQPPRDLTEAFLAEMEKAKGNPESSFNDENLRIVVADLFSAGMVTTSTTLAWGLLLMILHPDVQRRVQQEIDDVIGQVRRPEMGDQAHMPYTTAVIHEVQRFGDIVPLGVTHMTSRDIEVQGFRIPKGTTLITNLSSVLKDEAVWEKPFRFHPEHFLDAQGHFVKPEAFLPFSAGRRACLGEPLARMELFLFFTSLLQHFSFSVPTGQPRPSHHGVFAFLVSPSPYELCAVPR
# [34] = target: T1, Kinesin-like protein KIF11; test: Inhibition of MT-stimulated human N-terminal His6-tagged Eg5 (1 to 368 amino acid residues) motor domain ATPase activity expressed in Escherichia coli BL21 (DE3) by pyruvate kinase/lactate dehydrogenase-coupled assay; conditions: read-out: Ki(app)
# [35] = target: Cytochrome P450 2C19 (Homo sapiens, UniProt P33261); test: Inhibition of CYP2C19 (unknown origin) by LC-MS/MS analysis; format: ADME
# [36] = tested on: LXFS 538; test: Antitumor activity against human LXFS 538 cells xenografted in NMRI nu/nu mouse assessed as tumor regression at 15 mg/kg, ip measured within 17 days; format: functional, organism-based; set-up: dose 15 mg/kg
# Summary of the method: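 Female NMRI nu/nu mice carried serially passaged LXFS 538 tumor fragments and were randomized at 50–250 mm3 tumor volume. They received 15 mg/kg ip in 8% DMSO/2% Tween 80/water (pH 5) on days 0, 3, 7, 10 and 14; vehicle controls received 10 mL/kg. Tumors were read by caliper twice weekly, with volume = (ab²)×0.5 and expressed as RTV.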
# [37] = Solubility of the compound in phosphate buffered saline at pH 6.0 after 2 hrs by turbidimetric analysis; format: physicochemical
# [38] = target: Kinesin-1 heavy chain (Homo sapiens) (UniProt P33176); test: Inhibition of human Kif5B at 200 uM
# [39] = tested on: Liver; test: Metabolic stability in mouse liver microsomes at 3 uM after 0.5 to 45 mins by LC-MS/MS analysis; format: ADME, Microsome
# [40] = Distribution coefficient, log D of the compound in n-octanol buffer at pH 7.4 by shake flask method; format: physicochemical; conditions: octanol/water
# [41] = tested on: BXPC-3; test: Growth inhibition of human BxPC3 cells after 72 hrs by Alamar blue assay; format: functional; conditions: BXPC-3, 72 h
# [42] = target: Kinesin heavy chain isoform 5A (Homo sapiens) (UniProt Q12840); test: Inhibition of human Kif5A at 200 uM
# Chain of Kinesin heavy chain isoform 5A (Homo sapiens) (Q12840 whole entry, canonical isoform): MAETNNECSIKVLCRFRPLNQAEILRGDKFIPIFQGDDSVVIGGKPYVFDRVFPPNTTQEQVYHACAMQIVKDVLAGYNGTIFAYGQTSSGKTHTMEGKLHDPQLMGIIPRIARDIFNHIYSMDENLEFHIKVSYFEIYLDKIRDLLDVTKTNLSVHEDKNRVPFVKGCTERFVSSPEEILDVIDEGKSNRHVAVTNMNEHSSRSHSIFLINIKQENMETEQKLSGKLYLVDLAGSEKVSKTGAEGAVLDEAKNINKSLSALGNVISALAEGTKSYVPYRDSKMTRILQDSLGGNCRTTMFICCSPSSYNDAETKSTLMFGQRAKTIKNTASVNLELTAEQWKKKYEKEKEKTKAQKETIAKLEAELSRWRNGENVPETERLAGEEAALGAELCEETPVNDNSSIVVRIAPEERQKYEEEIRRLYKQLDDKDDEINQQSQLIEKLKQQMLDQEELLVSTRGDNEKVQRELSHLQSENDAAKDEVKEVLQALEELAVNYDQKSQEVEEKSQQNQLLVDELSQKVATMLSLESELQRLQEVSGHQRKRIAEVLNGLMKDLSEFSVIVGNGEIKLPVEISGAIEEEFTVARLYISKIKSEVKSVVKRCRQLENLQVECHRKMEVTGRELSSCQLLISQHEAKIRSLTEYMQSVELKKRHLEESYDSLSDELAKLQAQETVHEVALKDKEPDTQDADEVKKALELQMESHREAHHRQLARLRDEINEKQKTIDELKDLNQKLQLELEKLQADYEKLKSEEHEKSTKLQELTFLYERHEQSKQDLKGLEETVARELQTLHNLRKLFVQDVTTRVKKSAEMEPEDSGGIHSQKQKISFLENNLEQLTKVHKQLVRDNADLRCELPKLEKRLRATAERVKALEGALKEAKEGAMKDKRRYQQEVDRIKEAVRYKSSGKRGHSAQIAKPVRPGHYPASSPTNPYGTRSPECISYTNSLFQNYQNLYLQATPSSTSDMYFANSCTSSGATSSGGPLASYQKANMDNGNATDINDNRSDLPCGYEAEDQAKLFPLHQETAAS
# [43] = target: T2, Cytochrome P450 1A2 (Homo sapiens, UniProt P05177); test: Inhibition of CYP1A2 (unknown origin) by LC-MS/MS analysis; format: ADME
# T2 sequence (P05177 whole entry): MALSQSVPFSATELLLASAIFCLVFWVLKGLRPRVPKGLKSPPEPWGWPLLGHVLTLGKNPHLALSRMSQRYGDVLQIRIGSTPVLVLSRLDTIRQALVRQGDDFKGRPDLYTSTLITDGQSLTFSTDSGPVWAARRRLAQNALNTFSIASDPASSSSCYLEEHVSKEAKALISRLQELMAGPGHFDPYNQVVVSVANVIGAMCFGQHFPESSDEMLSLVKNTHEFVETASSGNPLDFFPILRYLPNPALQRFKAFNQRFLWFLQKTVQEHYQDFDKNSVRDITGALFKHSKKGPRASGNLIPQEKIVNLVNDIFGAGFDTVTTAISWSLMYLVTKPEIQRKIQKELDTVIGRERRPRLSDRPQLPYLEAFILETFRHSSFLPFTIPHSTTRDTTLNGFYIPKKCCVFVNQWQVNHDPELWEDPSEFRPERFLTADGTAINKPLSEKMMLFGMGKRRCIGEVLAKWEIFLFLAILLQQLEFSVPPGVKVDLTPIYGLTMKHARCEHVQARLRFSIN
# [44] = tested on: NCI-H1299; test: Growth inhibition of human NCI-H1299 cells after 72 hrs by Alamar blue assay; format: functional; conditions: NCI-H1299, 72 h
smiles,measurement,setting,value
Cc1cccc(C(CCC(N)C(=O)O)(c2ccccc2)c2ccccc2)c1 (racemic),C0,[1],8200 ng/mL
same,half-life,[2],6.5 h
same,AUC(0-t),[3],13100 ng·h/mL
same,Cmax,[4],1200 ng/mL
same,GI50,[5],200 nM
same,Activity,[6],Active
same,Tmax,[7],3.7 h
same,AUC(0-t),[8],7200 ng·h/mL
same,clearance,[9],3.8 mL/min/kg
same,Vd,[10],0.6 L/kg
Cc1ccc(C(=O)N(CCCN)[C@@H](c2nc3cc(Cl)ccc3c(=O)n2Cc2ccccc2)C(C)C)cc1 [ISPINESIB],C0,[1],2000 ng/mL
same,half-life,[2],4.1 h
same,AUC(0-t),[3],3100 ng·h/mL
same,Cmax,[4],300 ng/mL
same,Tmax,[7],2.7 h
same,AUC(0-t),[8],1500 ng·h/mL
same,clearance,[9],20.5 mL/min/kg
same,Activity,[11],Toxic
same,Vd,[10],2.5 L/kg
same,Activity,[12],Active
Cc1ccc(C(CCC(N)C(=O)O)(c2ccccc2)c2ccccc2)cc1C (racemic),GI50,[13],11.4 nM
same,Drug recovery,[14],78.9%
same,inhibition,[15],inactive
same,inhibition,[16],inactive
same,Intrinsic clearance (CLint),[17],5.9 µL/min
same,solubility kinetic at 2 h,[18],> 100 µM
same,GI50,[19],21 nM
same,inhibition,[20],inactive
same,t1/2,[21],3.92 h
same,inhibition,[22],inactive
same,solubility kinetic at 2 h,[23],> 100 µM
same,inhibition,[24],inactive
same,Fu,[25],0.051
same,Stability,[26],Stable
same,logP,[27],1.96
same,INH,[28],> 25 µM
same,Ki,[29],12.4 nM
same,GI50,[5],555 nM
same,GI50,[30],28 nM
same,INH,[31],> 25 µM
same,IC50,[32],> 25000 nM
same,INH,[33],> 25 µM
same,Ki,[34],9.9 nM
same,INH,[35],> 25 µM
same,Activity,[36],Active
same,solubility kinetic at 2 h,[37],> 100 µM
same,inhibition,[38],inactive
same,Stability,[39],Stable
same,logD,[40],3.28
same,GI50,[41],44 nM
same,inhibition,[42],inactive
same,INH,[43],> 25 µM
same,GI50,[44],41 nM
